Data as given in PMC5159748 (Archives of biochemistry and biophysics, 2016).
pKd: −log10 of the molar value.

Assays:
[1] = target: T1, K346 (Drosophila kinesin-1 motor domain; apo-K346) (Drosophila melanogaster, UniProt P17210); assay: stopped-flow FRET; format: binding
T1 sequence (P17210 2-346): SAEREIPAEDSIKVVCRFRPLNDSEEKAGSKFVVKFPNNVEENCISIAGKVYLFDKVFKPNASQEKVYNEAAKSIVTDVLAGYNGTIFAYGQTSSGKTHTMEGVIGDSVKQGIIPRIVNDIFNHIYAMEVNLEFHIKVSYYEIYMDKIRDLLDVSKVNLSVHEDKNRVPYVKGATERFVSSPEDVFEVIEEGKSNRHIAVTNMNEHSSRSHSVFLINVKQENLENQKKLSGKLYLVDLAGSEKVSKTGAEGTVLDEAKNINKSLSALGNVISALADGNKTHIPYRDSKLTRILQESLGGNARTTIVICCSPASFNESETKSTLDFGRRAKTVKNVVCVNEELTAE
Outline: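 Apo-K346 (Tev-cleaved, ADP-stripped) at 25 °C in A25 buffer (pH 6.9) with 50 mM KCl and glycerol as indicated. FRET from tyrosines to mdADP: excitation 280 nm, 418 nm long-pass emission. Association: stopped-flow mixing with ≥10-fold excess mdADP, kon = kobs/[mdADP]. Release: 0.84 μM E•mdADP chased with 400 μM MgATP, single-exponential fit. SD from ≥3 transients.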

[2] = target: Microtubules prepared from porcine tubulin, stabilized with paclitaxel (porcine) (UniProt P02550); assay: turbidity increase

Row | pKd [1] | pKd [2] | Molecule
1 | 8.70 |  | CNc1ccccc1C(=O)O[C@H]1C[C@H](n2cnc3c(N)ncnc32)O[C@@H]1COP(=O)(O)OP(=O)(O)O [mdADP]
2 |  | 5.74 | K346, monomeric Drosophila kinesin-1 motor domain (amino acids 2-346) (from UniProt P17210 2-346) (domain or fragment)
